Values after ≈ are worked out from the molar mass of the structure shown. Active and inactive are the calls of the source. The rule behind the calls is not given here.
How the values were obtained:
Staphylococcus aureus [1] = experiment: Antibacterial activity against methicillin-resistant Staphylococcus aureus DR42412 obtained from sputum isolate after 20 to 22 hrs by CLSI broth macro-dilution method; format: functional
Staphylococcus aureus [2] = experiment: Antibacterial activity against methicillin-resistant Staphylococcus aureus DM21595 obtained from wound isolate after 20 to 22 hrs by CLSI broth macro-dilution method; format: functional
Staphylococcus aureus [3] = experiment: Antibacterial activity against methicillin-resistant Staphylococcus aureus DB57964/04 after 20 to 22 hrs by CLSI broth macro-dilution method; format: functional
Staphylococcus aureus [4] = experiment: Antibacterial activity against methicillin-resistant Staphylococcus aureus DM09808R obtained from eye isolate after 20 to 22 hrs by CLSI broth macro-dilution method; format: functional
Staphylococcus aureus [5] = experiment: Antibacterial activity against methicillin-resistant Staphylococcus aureus ATCC […] after 20 to 22 hrs by CLSI broth macro-dilution method; format: functional
Klebsiella pneumoniae = experiment: Antibacterial activity against Klebsiella pneumoniae ATCC 10031 after 20 to 22 hrs by CLSI broth macro-dilution method; format: functional
[6] = Partition coefficient, log P of the compound by HPLC analysis; format: physicochemical; conditions: octanol/water; read-out: logP
Method in brief: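 Partition coefficient measured by HPLC following OECD guidelines for the testing of chemicals.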

Pseudomonas aeruginosa = experiment: Antibacterial activity against Pseudomonas aeruginosa ATCC 27853 after 20 to 22 hrs by CLSI broth macro-dilution method; format: functional
[7] = Selectivity ratio of HC50 for rabbit erythrocyte to MIC99 for Staphylococcus aureus ATCC 29213; format: functional
[8] = Selectivity ratio of HC50 for rabbit erythrocyte to MIC99 for methicillin-resistant Staphylococcus aureus clinical isolate DM21455; format: functional
[9] = Hemolytic activity against rabbit erythrocytes after 60 mins by spectrophotometric analysis; format: ADME, cell-based, Oryctolagus cuniculus, Erythrocyte
Staphylococcus aureus [10] = experiment: Antibacterial activity against methicillin-resistant Staphylococcus aureus clinical isolate DM21455 after 20 to 22 hrs by CLSI broth macro-dilution method; format: functional
Staphylococcus aureus [11] = experiment: Antibacterial activity against Staphylococcus aureus ATCC 29213 after 20 to 22 hrs by CLSI broth macro-dilution method; format: functional
[12] = Dissociation constant, pKa of the compound; format: physicochemical
Staphylococcus aureus [13] = experiment: Antimicrobial activity against Staphylococcus aureus DM4001 assessed as morphological changes by scanning electron microscopy relative to control; format: functional, organism-based
Mus musculus [14] = experiment: Toxicity against wild type C57BL6 mouse at 25 mg/kg, iv after 24 hrs; format: organism-based; set-up: dose 25 mg/kg, route intravenous; conditions: in vivo
Method in brief: (§1)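 Mice received a single bolus injection, 25 mg/kg intravenous or 50 mg/kg intraperitoneal, with survival recorded at 24 h; 2 animals per route.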

Mus musculus [15] = experiment: Toxicity against wild type C57BL6 mouse at 50 mg/kg, ip after 24 hrs; format: organism-based; set-up: dose 50 mg/kg, route intraperitoneal; conditions: in vivo; method in brief: as §1
[16] = Toxicity against New Zealand White rabbit corneal epithelium assessed as effect on wound closure at 50 ug/ml by Slit lamp photography relative to control; format: tissue-based, Oryctolagus cuniculus, Cornea; conditions: in vivo
Method in brief: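 A 5 mm corneal epithelial abrasion was made with a sterile trephine and the epithelium removed with a mini blade. Eyes were treated with saline, vancomycin 50 μg/mL, or agent 50 μg/mL. Wound closure was tracked over time from fluorescein-stained photographs of defect size.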

Mus musculus [17] = experiment: Toxicity against wild type C57BL6 mouse assessed as corneal opacity at 400 ug/ml administered topically 5 times a day by Slit lamp photography; format: organism-based, Cornea; conditions: in vivo, topical_or_ocular
Method in brief: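 Mouse eyes given topical drops five times per day at 400 μg/mL; cornea examined by slit lamp photography for clinical signs of toxicity and corneal opacity.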

Staphylococcus aureus [18] = experiment: Antimicrobial activity against in Staphylococcus aureus assessed as disruption of bacterial membrane at 10 uM by fluorescence microscopy; format: functional, organism-based
Method in brief: (§2)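 S. aureus DM4001 treated with 10 μM agent and incubated with the membrane-impermeant nucleic-acid dye SYTOX Green. Permeabilization was read as increased fluorescence intensity and confirmed by fluorescence microscopy counting green-stained cells.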

Staphylococcus aureus [19] = experiment: Antimicrobial activity against Staphylococcus aureus assessed as disruption of bacterial membrane at 10 uM by SYTOX green uptake assay; format: functional, organism-based; method in brief: as §2
Staphylococcus aureus [20] = experiment: Antimicrobial activity against Staphylococcus aureus DM4001 assessed as depolarization of bacterial membrane at 12.5 ug/ml by DiSC3-5-based cytoplasmic membrane depolarization assay; format: functional, organism-based
Method in brief: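 Clinical S. aureus DM4001 was loaded with the membrane-potential dye DiSC3-5, which self-quenches in polarized membranes. Agent added at 12.5 μg/mL. Depolarization was read as the rise in fluorescence intensity (counts per second) over time.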

Staphylococcus aureus [21] = experiment: Antibacterial activity against Staphylococcus aureus ATCC 700699 at 4 X MIC after 20 to 22 hrs; format: functional, organism-based
Staphylococcus aureus [22] = experiment: Antibacterial activity against vancomycin-intermediate resistant Staphylococcus aureus 10:DB6506 after 20 to 22 hrs by multipassage resistance selection method; format: functional, organism-based
Staphylococcus aureus [23] = experiment: Antibacterial activity against methicillin-resistant Staphylococcus aureus DM21455 after 20 to 22 hrs by multipassage resistance selection method; format: functional, organism-based
Enterococcus faecalis [24] = experiment: Antibacterial activity against Enterococcus faecalis ATCC 29212 after 20 to 22 hrs by multipassage resistance selection method; format: functional, organism-based
Staphylococcus aureus [25] = experiment: Antibacterial activity against methicillin-resistant Staphylococcus aureus DM21455 assessed as log reduction in CFU at 0.5 X MIC to 1 X MIC after 2 hrs by surface-spread plate method relative to control; format: functional
Staphylococcus aureus [26] = experiment: Antibacterial activity against methicillin-resistant Staphylococcus aureus DM21455 assessed as reduction in viable count at 4 X MIC after 10 mins by surface-spread plate method relative to control; format: functional
Staphylococcus aureus [27] = experiment: Antibacterial activity against methicillin-resistant Staphylococcus aureus DM21455 assessed as reduction in viable count at 2 X MIC after 5 mins by surface-spread plate method relative to control; format: functional
Staphylococcus aureus [28] = experiment: Antibacterial activity against methicillin-resistant Staphylococcus aureus DM21455 assessed as reduction in viable count after 5 to 10 mins by surface-spread plate method; format: functional, organism-based
[29] = Selectivity index, ratio of HC50 for rabbit erythrocyte to MIC99 for Enterococcus faecalis ATCC 29212; format: functional
[30] = Selectivity index, ratio of HC50 for rabbit erythrocyte to MIC99 for […] ATCC 12228; format: functional
[31] = Selectivity index, ratio of HC50 for rabbit erythrocyte to MIC99 for Streptococcus faecium ATCC 10541; format: functional
[32] = Selectivity index, ratio of HC50 for rabbit erythrocyte to MIC99 for Staphylococcus aureus ATCC 29737; format: functional
[33] = Selectivity index, ratio of HC50 for rabbit erythrocyte to MIC99 for Staphylococcus aureus ATCC 6538; format: functional
[34] = Selectivity index, ratio of HC50 for rabbit erythrocyte to MIC99 for Staphylococcus aureus ATCC 6538P; format: functional
[35] = Selectivity index, ratio of HC50 for rabbit erythrocyte to MIC99 for Staphylococcus aureus 10:DB6506; format: functional
[36] = Selectivity index, ratio of HC50 for rabbit erythrocyte to MIC99 for methicillin-resistant Staphylococcus aureus DR68004; format: functional
[37] = Selectivity index, ratio of HC50 for rabbit erythrocyte to MIC99 for methicillin-resistant Staphylococcus aureus DR42412; format: functional
[38] = Selectivity index, ratio of HC50 for rabbit erythrocyte to MIC99 for methicillin-resistant Staphylococcus aureus DM21595; format: functional
[39] = Selectivity index, ratio of HC50 for rabbit erythrocyte to MIC99 for methicillin-resistant Staphylococcus aureus DB57964/04; format: functional
[40] = Selectivity index, ratio of HC50 for rabbit erythrocyte to MIC99 for methicillin-resistant Staphylococcus aureus DM09808R; format: functional
[41] = Selectivity index, ratio of HC50 for rabbit erythrocyte to MIC99 for methicillin-resistant Staphylococcus aureus ATCC 700669; format: functional
Enterococcus faecalis [42] = experiment: Antibacterial activity against Enterococcus faecalis ATCC 29212 after 20 to 22 hrs by CLSI broth macro-dilution method; format: functional
Enterococcus faecium = experiment: Antibacterial activity against Streptococcus faecium ATCC 10541 after 20 to 22 hrs by CLSI broth macro-dilution method; format: functional
Staphylococcus aureus [43] = experiment: Antibacterial activity against Staphylococcus aureus ATCC 29737 after 20 to 22 hrs by CLSI broth macro-dilution method; format: functional
Staphylococcus aureus [44] = experiment: Antibacterial activity against Staphylococcus aureus ATCC 6538P after 20 to 22 hrs by CLSI broth macro-dilution method; format: functional
Staphylococcus aureus [45] = experiment: Antibacterial activity against Staphylococcus aureus ATCC 6538 after 20 to 22 hrs by CLSI broth macro-dilution method; format: functional
Staphylococcus aureus [46] = experiment: Antibacterial activity against vancomycin-intermediate resistant Staphylococcus aureus 10:DB6506 after 20 to 22 hrs by CLSI broth macro-dilution method; format: functional
Staphylococcus aureus [47] = experiment: Antibacterial activity against methicillin-resistant Staphylococcus aureus DR68004 obtained from blood isolate after 20 to 22 hrs by CLSI broth macro-dilution method; format: functional
[48] = test system: Staphylococcus epidermidis; experiment: Antibacterial activity against Staphylococcus epidermidis ATCC 12228 after 20 to 22 hrs by CLSI broth macro-dilution method

Question: With CCN(CC)CCCCOc1cc2oc3cc(OCCCCN(CC)CC)c(OC)c(CC=C(C)C)c3c(=O)c2c(O)c1CC=C(C)C as the compound, how does the MIC (Staphylococcus aureus [1]) read?
Answer: 0.39 µg/mL (≈ 0.587 µM)

Question: And the MIC (Staphylococcus aureus [2])?
Answer: 0.39 µg/mL (≈ 0.587 µM)

Question: And the MIC (Staphylococcus aureus [3])?
Answer: 0.78 µg/mL (≈ 1.17 µM)

Question: And the MIC (Staphylococcus aureus [4])?
Answer: 1.56 µg/mL (≈ 2.35 µM)

Question: What about the MIC (Staphylococcus aureus [5]) of the same compound?
Answer: 0.095 µg/mL (≈ 0.143 µM)

Question: And the MIC (Klebsiella pneumoniae)?
Answer: 40 µg/mL (≈ 60.2 µM)

Question: What about the logP [6] of the same compound?
Answer: 6.72

Question: What about the MIC (Pseudomonas aeruginosa) of the same compound?
Answer: 50 µg/mL (≈ 75.2 µM)

Question: What about the Selectivity ratio [7] of the same compound?
Answer: 50.3

Question: And the Selectivity ratio [8]?
Answer: 50.3

Question: What about the HC50 at 1 h [9] of the same compound?
Answer: 19.6 µM

Question: What about the MIC99 (Staphylococcus aureus [10]) of the same compound?
Answer: 0.39 µg/mL (≈ 0.587 µM)

Question: And the MIC99 (Staphylococcus aureus [11])?
Answer: 0.39 µg/mL (≈ 0.587 µM)

Question: What about the pKa [12] of the same compound?
Answer: 11

Question: And the Activity (Staphylococcus aureus [13])?
Answer: Active

Question: And the Activity (Mus musculus [14])?
Answer: Non-toxic

Question: And the Activity (Mus musculus [15])?
Answer: Non-toxic

Question: What about the Activity [16] of the same compound?
Answer: Non-toxic

Question: What about the Activity (Mus musculus [17]) of the same compound?
Answer: Non-toxic

Question: And the Activity (Staphylococcus aureus [18])?
Answer: Active

Question: And the Activity (Staphylococcus aureus [19])?
Answer: Active

Question: And the Activity (Staphylococcus aureus [20])?
Answer: Active

Question: And the Activity (Staphylococcus aureus [21])?
Answer: Active

Question: And the Activity (Staphylococcus aureus [22])?
Answer: Active

Question: And the Activity (Staphylococcus aureus [23])?
Answer: Active

Question: And the Activity (Enterococcus faecalis [24])?
Answer: Active

Question: And the FC (Staphylococcus aureus [25])?
Answer: 3

Question: And the Activity (Staphylococcus aureus [26])?
Answer: 99.9%

Question: What about the Activity (Staphylococcus aureus [27]) of the same compound?
Answer: 99.9%

Question: What about the Activity (Staphylococcus aureus [28]) of the same compound?
Answer: Dose-dependent effect

Question: And the “Selectivity Index” value [29]?
Answer: 25.1

Question: And the “Selectivity Index” value [30]?
Answer: 25.1

Question: And the “Selectivity Index” value [31]?
Answer: 100.5

Question: And the “Selectivity Index” value [32]?
Answer: 12.6

Question: And the “Selectivity Index” value [33]?
Answer: 12.6

Question: And the “Selectivity Index” value [34]?
Answer: 25.1

Question: And the “Selectivity Index” value [35]?
Answer: 25.1

Question: What about the “Selectivity Index” value [36] of the same compound?
Answer: 12.6

Question: And the “Selectivity Index” value [37]?
Answer: 50.3

Question: What about the “Selectivity Index” value [38] of the same compound?
Answer: 50.3

Question: And the “Selectivity Index” value [39]?
Answer: 25.1

Question: And the “Selectivity Index” value [40]?
Answer: 12.6

Question: And the “Selectivity Index” value [41]?
Answer: 206.3

Question: And the MIC (Enterococcus faecalis [42])?
Answer: 0.78 µg/mL (≈ 1.17 µM)

Question: What about the MIC (Enterococcus faecium) of the same compound?
Answer: 0.195 µg/mL (≈ 0.293 µM)

Question: And the MIC (Staphylococcus aureus [43])?
Answer: 1.56 µg/mL (≈ 2.35 µM)

Question: And the MIC (Staphylococcus aureus [44])?
Answer: 0.78 µg/mL (≈ 1.17 µM)

Question: What about the MIC (Staphylococcus aureus [45]) of the same compound?
Answer: 1.56 µg/mL (≈ 2.35 µM)

Question: What about the MIC (Staphylococcus aureus [46]) of the same compound?
Answer: 0.78 µg/mL (≈ 1.17 µM)

Question: What about the MIC (Staphylococcus aureus [47]) of the same compound?
Answer: 1.56 µg/mL (≈ 2.35 µM)

Question: And the MIC [48]?
Answer: 0.78 µg/mL (≈ 1.17 µM)
